# Assays:
# [1] = tested on: Staphylococcus aureus; experiment: Minimum concentration required to inhibit Staphylococcus aureus ATCC 25923; assay type: functional
# Summary of the method: (§1)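 Broth doubling-dilution MIC in Mueller Hinton broth against ATCC quality-control strains, incubated 24 h at 37 °C in ambient air. Poorly water-soluble compounds were dissolved in minimal DMSO. Values are in µg/mL.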
# [2] = tested on: Staphylococcus aureus; experiment: Tested for antibacterial activity against Staphylococcus aureus; assay type: functional
# [3] = tested on: Escherichia coli; experiment: Minimum concentration required to inhibit Escherichia coli ATCC 25922; assay type: functional; summary of the method: as §1
# [4] = tested on: Human alphaherpesvirus 1; experiment: Tested for antiviral activity against HSV-1 at a concentration of 100 ug/mL after 2 hr of treatment at 37 degrees C; assay type: functional, herpes simplex virus
# Summary of the method: (§2)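 HSV-1 strain MacIntyre stock (10^6.5–10^7.5 TCID50/100 µL) was mixed 1:1 with twofold compound dilutions made in RPMI-1640 with 2% FBS from a 1 mg/mL HBSS stock; concentrations are final. Mixtures were held 2 h at 37 °C, then diluted 10-fold to stop. Residual titer was measured on Vero monolayers by 10-fold dilutions in quadruplicate wells, scoring CPE daily for 5 days at 37 °C and 5% CO2. Titers were calculated by Reed–Muench as log10 TCID50/0.1 mL, mean of three, against a virus-plus-medium control.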
# [5] = tested on: Human alphaherpesvirus 1; experiment: Tested for antiviral activity against HSV-1 at a concentration of 6.25 ug/mL after 2 hr of treatment at 37 degrees C; assay type: functional, herpes simplex virus; summary of the method: as §2
# [6] = tested on: Human alphaherpesvirus 1; experiment: Tested for antiviral activity against HSV-1 at a concentration of 12.5 ug/mL after 2 hr of treatment at 37 degrees C; assay type: functional, herpes simplex virus; summary of the method: as §2
# [7] = (§3) Half life (t1/2) was determined; assay type: ADME
# Summary of the method: (§4)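 Hydrolytic stability: compound from a 0.1 mg/mL ethanol stock was spiked into 10 mM phosphate buffer, pH 6, and held at 60 °C (±0.2 °C). Periodic HPLC or LC-MS/MS analysis was run, and k_obs came from linear regression of peak integration (n = 3). Selected compounds were also tested in diluted (1:4) agar at 37 °C.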
# [8] = tested on: Human alphaherpesvirus 1; experiment: Tested for antiviral activity against HSV-1 at a concentration of 50 ug/mL after 2 hr of treatment at 37 degrees C; assay type: functional, herpes simplex virus; summary of the method: as §2
# [9] = tested on: Enterococcus faecalis; experiment: Minimum concentration required to inhibit Enterococcus faecalis ATCC 29212; assay type: functional; summary of the method: as §1
# [10] = tested on: Pseudomonas aeruginosa; experiment: Minimum concentration required to inhibit Pseudomonas aeruginosa ATCC 27853; assay type: functional; summary of the method: as §1
# [11] = tested on: Human alphaherpesvirus 1; experiment: Tested for antiviral activity against HSV-1 at a concentration of 25 ug/mL after 2 hr of treatment at 37 degrees C; assay type: functional, herpes simplex virus; summary of the method: as §2
# [12] = tested on: Enterococcus faecalis; experiment: Minimum concentration required to inhibit enterococcus faecalis ATCC 29212; assay type: functional; summary of the method: as §1
# [13] = as §3; assay type: functional; summary of the method: as §4
Structure (SMILES),MIC [1],MLC [1],Log 1/MIC [2],MIC [3],MLC [3],Log TCID50 [4],Log TCID50 [5],Log TCID50 [6],Log t1/2 [7],Log TCID50 [8],MIC [9],MLC [9],MIC [10],MLC [10],Log TCID50 [11],MIC [12],Log t1/2 [13]
CCCCCCCCCCCC(=O)OCC[n+]1ccccc1.[Br-],< 6.25 µg/mL,50 µg/mL,-0.9,25 µg/mL,100 µg/mL,1.63,7.03,6.8,0.33,6.73,2 µg/mL,100 µg/mL,200 µg/mL,200 µg/mL,6.73,–,–
CCCCCCCCCCCCNC(=O)C[n+]1ccccc1,4 µg/mL,4 µg/mL,-0.6,125 µg/mL,125 µg/mL,1.5,–,6.57,0.92,1.5,4 µg/mL,8 µg/mL,125 µg/mL,125 µg/mL,5.4,–,–
CCCCCCCCCCCC(=O)OCC[N+](CCCC)(CCCC)CCCC,2 µg/mL,8 µg/mL,-0.3,125 µg/mL,125 µg/mL,0.5,7,7,0.27,6,4 µg/mL,16 µg/mL,500 µg/mL,1000 µg/mL,6.63,–,–
CCCCCCCCCCCCCCCCCC(=O)OCC[n+]1ccccc1.[Br-],1 µg/mL,2 µg/mL,0,500 µg/mL,500 µg/mL,1.3,6.9,6.1,0.9,1.63,8 µg/mL,8 µg/mL,250 µg/mL,250 µg/mL,2.9,–,–
CCCCCCCCCCCCCCCC(=O)NCC[n+]1ccccc1.[Cl-],2 µg/mL,–,–,60 µg/mL,–,0.8,6.47,6.07,–,0.9,7.5 µg/mL,–,250 µg/mL,–,2.9,–,–
CCCCCCCCCCCCCCCC(=O)OCC[n+]1ccccc1.[Br-],1 µg/mL,1 µg/mL,0,32 µg/mL,32 µg/mL,–,–,–,1.1,–,–,8 µg/mL,250 µg/mL,1000 µg/mL,–,8 µg/mL,–
CCCCCCCCCCCC(=O)OC[n+]1ccccc1.[Cl-],50 µg/mL,50 µg/mL,-1.51,100 µg/mL,400 µg/mL,–,–,–,–,–,10 µg/mL,200 µg/mL,3200 µg/mL,3200 µg/mL,–,–,0.31

# Reference: ChEMBL document CHEMBL1145092, “Soft antimicrobial agents: synthesis and activity of labile environmentally friendly long chain quaternary ammonium compounds” (J Med Chem, 2003)
